SENP6 inh = inhibitors of human SENP6 protease. actives 1.8% (n = 330,000). Recombinant SENP6 catalytic domain, aminoluciferin luminescence. Q9GZR1. inhibition, % at 10 µM;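 active = inhibition above about 50% at the single tested dose, limit read from the data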
SENP8 block-1 = SENP8 protease inhibition. Q96LD8. purified SENP8, Z-RLRGG-aminoluciferin cleavage, luminescence. inhibition, % at 10 µM. actives 1.2% (n = 330,000). AID 2540; in the data active = inhibition above about 50%
HSP90 refold inh = HSP90 refolding inhibition in rabbit reticulocyte lysate; luciferase refolding luminescence, 3 h; inhibition, % at 5.6 µM; actives 0.91% (n = 290,000); AID 1789;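 active = inhibition above the screen-wide mean plus 3 SD, computed separately per campaign, cut at about 16% in these data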;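 note: inhibitors lower the luminescence because luciferase stays unfolded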
SENP1 FRET inh = inhibitors of human SENP1 SUMO protease catalytic domain; Q9P0U3; recombinant SENP1 catalytic domain, CyPet-SUMO1-YPet FRET cleavage; inhibition, % at 10 µM; actives 0.21% (n = 360,000);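 active = inhibition at least 30% at 10 µM, raw YFP signal under a set limit, fluorescence ratio 0.5 to 1.5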
Target sequence (Q9P0U3 419-644 limits assumed): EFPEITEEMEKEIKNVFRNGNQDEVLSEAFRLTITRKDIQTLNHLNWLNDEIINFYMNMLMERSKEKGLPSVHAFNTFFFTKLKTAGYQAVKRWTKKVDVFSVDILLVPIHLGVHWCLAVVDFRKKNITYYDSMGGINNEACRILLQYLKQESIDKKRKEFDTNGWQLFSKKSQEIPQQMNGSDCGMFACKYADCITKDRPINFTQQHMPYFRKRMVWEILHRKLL
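Compound: 10 µM single point, 0.5% DMSO; Test system: hSENP1 catalytic domain, recombinant; Timing: 50 min reaction at room temperature; Technique: FRET, CFP and YFP emission; Control set: no-enzyme wells low, DMSO-plus-enzyme wells high control.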
SENP7 block = inhibitors of human SENP7 protease; Q9BQF6; recombinant SENP7, Z-RLRGG-aminoluciferin luminescence, 40 min; inhibition, % at 5 µM; actives 1.5% (n = 330,000);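 active = inhibition above about 50% at the single test dose, limit read from the data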
Target sequence (Q9BQF6 706-1050 limits assumed): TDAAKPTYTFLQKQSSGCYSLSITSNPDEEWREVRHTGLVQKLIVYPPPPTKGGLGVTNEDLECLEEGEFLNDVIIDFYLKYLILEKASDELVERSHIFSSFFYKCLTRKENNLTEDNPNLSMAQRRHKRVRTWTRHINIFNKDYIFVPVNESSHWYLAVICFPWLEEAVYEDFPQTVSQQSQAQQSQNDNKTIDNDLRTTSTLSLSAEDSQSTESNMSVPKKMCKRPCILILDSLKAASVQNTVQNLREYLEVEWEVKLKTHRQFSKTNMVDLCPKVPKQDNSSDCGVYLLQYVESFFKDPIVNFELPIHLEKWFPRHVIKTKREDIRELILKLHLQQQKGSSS
SENP8 block-2 = inhibitors of human SENP8 protease | recombinant SENP8, Nedd8 substrate fluorescence | inhibition, % at 20 µM | actives 0.64% (n = 360,000) | AID 602440; in the data active = inhibition mostly above about 40%, no sharp cut-off; inactive = mostly below about 27%
HSP90 confirm = HSP90 inhibition, confirmation assay. shares compounds with HSP90 refold inh. rabbit reticulocyte lysate, luciferase refolding luminescence, 3 h. inhibition, % at 5.9 µM. actives 64% (n = 2,300). AID 1846; in the data active = inhibition above about 18%
luciferase ctr = counter-screen for HSP90 inhibitors: inhibitors of firefly luciferase | AID 1847 | shares compounds with HSP90 refold inh | purified native firefly luciferase, luminescence | actives 48% (n = 2,300) | inhibition, % at 5.9 µM;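 active = inhibition above the mean inhibition of all tested sample wells plus 3 SD, cut at about 10% in these data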
Numbers stand for hits; - = inactive; . = not tested or not shown. Sampled rows, rich in hits. Any-hit rate of the full collection: about 2.9%.

SMILES | SENP6 inh | SENP8 block-1 | HSP90 refold inh | SENP1 FRET inh | SENP7 block | SENP8 block-2 | HSP90 confirm | luciferase ctr
CCOc1ccc(-c2cn(-c3ccccc3OC)c(=S)[nH]2)cc1 | - | - | - | - | - | - | . | .
O=C(NCc1ccco1)C1CCCN(S(=O)(=O)Cc2ccccc2)C1 (stereo not given) | - | - | 49 | - | - | - | - | -
COc1ccc(C[C@H](C)NC[C@@H](O)c2ccc(O)c(NC=O)c2)cc1 | - | - | . | - | - | - | . | .
O=C(c1ccc(Cl)cc1)N1CCc2ccccc21 | - | - | 18.1 | - | - | - | - | -
O=C(Nc1nc2cc3c(cc2s1)OCO3)c1ccco1 | . | . | 25 | - | . | - | 69 | 68
CN(C)c1ccc(/C=C(\Cl)c2nc3ccccc3s2)cc1 | . | . | 49 | - | . | - | 71 | 72
C/C(=N\NC(=O)c1ccc(Cl)c(Cl)c1)c1ccc(Br)s1 | - | - | - | - | - | - | . | .
COCCn1c(C)cc(C2=NNC(=Nc3ccc(OC)cc3)SC2)c1C | - | - | - | - | - | - | . | .
COc1ccc(C(=O)OCCOc2ccccc2C(C)=O)c(O)c1 | - | - | 28.2 | - | - | - | - | -
O=C(c1cc(-c2ccccc2)on1)N1CCCCCC1 | - | - | - | - | - | - | . | .
O=C(Nc1ccc(N2CCOCC2)cc1)c1cnsn1 | - | - | 71 | - | - | - | 83 | 76
COc1ccc(OC)c(S(=O)(=O)N2CCCC(C(=O)N3CCCCCC3)C2)c1 (stereo not given) | - | - | - | - | - | - | . | .
CC(C)c1ccc(NC(=S)NNC(=O)c2cccs2)cc1 | - | - | - | - | - | - | . | .
C/C(=N\NC(=O)c1ccccc1C)c1cccc([N+](=O)[O-])c1 | - | - | - | - | - | - | . | .
COCCCNC(=O)CN(c1ccc(F)cc1)S(=O)(=O)c1ccc2c(c1)OCCO2 | - | - | - | - | - | - | . | .
CC(C)c1ccc(OCc2ccc(C(=O)O)o2)cc1 | 95 | 87 | 94 | - | 77 | - | 94 | 80
O=C(COc1ccc(CO)cc1Cl)Nc1ccc(F)cc1 | - | - | 37 | - | - | - | 39 | 36
CN(C)c1ccc(-c2nc3ccccn3c2/N=C/c2ccc(Br)cc2)cc1 | - | - | 17.6 | - | - | - | 35.1 | 19.3
COc1ccc2c(c1)c(C(=O)CN1CCN(Cc3ccccc3)CC1)c(C)n2C | - | - | 28 | - | - | - | - | -
O=C(Nc1ccc(N2CCOCC2)cc1)c1ccncc1 | - | - | - | - | - | - | . | .
C/C(=N\Nc1ccc(C(=O)O)cc1)c1ccc(Cl)s1 | - | - | 21.7 | - | - | - | 28.8 | 22.1
CCOC(=O)C1CCN(C(=O)C2CCCN(S(=O)(=O)c3ccc(OCC)c(Cl)c3)C2)CC1 (stereo not given) | - | - | . | - | - | - | . | .
O=C(c1ccc(N2CCOCC2)cc1)c1cccs1 | - | - | 18 | - | - | - | 42 | 21
COc1cc2cc(C(=O)Nc3ccc4c(c3)OCCO4)[nH]c2cc1OC | - | - | 35.7 | - | - | - | 62.5 | 58.2
NC(=O)c1ccc(NCCc2cccs2)cc1 | . | . | . | - | . | - | . | .
SMILES | SENP6 inh | SENP8 block-1 | HSP90 refold inh | SENP1 FRET inh | SENP7 block | SENP8 block-2 | HSP90 confirm | luciferase ctr
COc1ccc(O)c(C(=O)CC(=O)c2ccc(F)cc2)c1 | - | - | 21 | - | - | - | 21 | -
COc1cccc2sc3cc(C#CC4(O)CCCCC4)ccc3c(=O)c12 | - | - | . | - | - | - | . | .
CCCCn1c(SC(C)C(N)=O)nc2cc(C(=O)OC)ccc2c1=O (stereo not given) | - | - | 28.1 | - | - | - | - | -
COc1ccc(-c2csc(NC(=O)c3ccccc3OC)c2C(=O)O)cc1OC | - | - | - | - | - | - | . | .
CC(C)C(O)(CC#CCN1CCCC1)c1ccccc1 (stereo not given) | - | - | 59 | - | - | - | - | -
COCCn1c(C)cc(C2=NNC(=Nc3ccccc3)SC2)c1C | - | - | 50.9 | - | - | - | 38.7 | 32.9
O=C(COc1ccc(Br)cc1Cl)NC(=S)Nc1ccccn1 | - | - | 32.2 | - | - | - | 38.1 | 32.5
O=C(NCc1ccc(F)cc1)c1cccc(S(=O)(=O)N2CCOCC2)c1 | - | - | . | - | - | - | . | .
COc1ccc(/C(C)=N/Nc2ccc(C(=O)O)cc2)c(OC)c1 | - | - | 22.5 | - | - | - | - | 18.5
CCOCCCNC(=O)c1ccc(NC(=O)C2CCCO2)cc1 (stereo not given) | - | - | 29.9 | - | - | - | - | -
CCCC(=O)N1CCC1(C)C(=O)Nc1ccc2c(c1)CCN2C(C)=O (stereo not given) | . | . | . | - | . | - | . | .
C/C(=N\Nc1ccc(Cl)c(C(=O)O)c1)c1cccc([N+](=O)[O-])c1 | - | - | 18.5 | - | - | - | - | -
COc1cc(C2Nc3ccccc3C(=O)N2c2ccc3c(c2)OCCO3)ccc1OCC(C)C (stereo not given) | - | - | 45 | - | - | - | - | -
CCc1nnc(N/N=C/c2ccccc2F)n1N | - | - | 80 | - | - | - | - | -
CC(=O)c1c(C)oc2c1cc(O)c1ccccc12 | - | - | - | - | - | - | . | .
CC(C)c1ccc(OCc2ccc(C(=O)NN3CCN(C)CC3)o2)cc1 | - | - | 19 | - | - | - | 18 | -
C/C(=N\Nc1nc2ccccc2[nH]1)c1cc2ccccc2o1 | - | - | - | - | - | - | . | .
Cc1ccc(NC(=O)CN(C)C(=O)COc2cc(F)ccc2[N+](=O)[O-])cc1 | - | - | - | - | - | - | . | .
Cc1ccccc1NC(=S)NNC(=O)c1csc2c1CCC(C)C2 (stereo not given) | - | - | 67 | - | - | - | 61 | 52
CC(=O)/C(=C\N(C)C)Sc1ccc(C)cc1 | - | - | 33 | - | - | - | - | -
Cc1c(Cl)cccc1NC(=O)CSc1nc(=O)n(CCCN2CCOCC2)c2c1CCCC2 | . | . | . | - | . | - | . | .
O=C(O)c1cccc(-n2c(O)c(C=C3N=c4ccccc4=N3)sc2=S)c1 | - | - | 47.5 | - | - | - | 66.4 | -
O=C(Nc1ccc2c(c1)Cc1cc([N+](=O)[O-])ccc1-2)C(F)(F)F | . | . | . | - | . | - | . | .
COc1ccc(N2CSC3=C(C#N)C(c4cccc(OC)c4OC)CC(=O)N3C2)cc1 (stereo not given) | - | - | - | - | - | - | . | .
CC(=O)c1cc(C(=O)Nc2ccc3ccccc3c2)c(C)o1 | - | - | - | - | - | - | . | .

High-throughput results as filed in PubChem.
